Bioassay records as filed in PubChem BioAssay.
KCNQ1 inh: human KCNQ1 channel inhibition; P51787; CHO-K1 KCNQ1, FluxOR thallium flux fluorescence; active compounds read high; B-score at 10 µM; hit rate 1.3% among 310,000; AID 2642;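 active means compounds whose thallium flux B-score, printed positive for inhibition, exceeds three library SD while starting fluorescence stays within three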;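 further: channel opened by potassium depolarization with thallium stimulus after 20 min compound exposure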
KCNK9 block: blocks the human KCNK9 two-pore domain potassium channel; HEK293 KCNK9, FluxOR thallium flux fluorescence; active compounds read low; B-score at 10 µM; hit rate 1.2% among 310,000; AID 488922;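 active means ratio B-score over 3 SD below the library mean, with starting fluorescence within 5 SD of its mean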;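 further: negative B-score means less thallium flux so channel inhibition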
KCNQ1 act: potentiators or activators of human KCNQ1 potassium channel; CHO-K1 KCNQ1, thallium flux FluxOR fluorescence; active compounds read high; AID 2648; P51787; B-score at 10 µM; hit rate 0.35% among 310,000;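 active means fluorescence ratio B-score, a plate-corrected score, at least three library SD, with initial intensity B-score within 5 SD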
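assay system = CHO-K1 cells stably expressing KCNQ1 | medium = assay buffer, equal DMSO in all wells | timing = 37 °C overnight plating, 90-min dark dye load, 20-min compound pretreatment | measured by = kinetic FluxOR thallium fluorescence, 10-s 1-Hz baseline, 110-s post-stimulus read | measure = fluorescence change relative to baseline, converted to B score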
Kir21 inh: blocks the mouse Kir2.1 inward-rectifier potassium channel. P35561. AID 1672. HEK293-Kir2.1, FluxOR thallium flux fluorescence; active compounds read low. hit rate 0.85% among 310,000. B-score at 10 µM;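 active means fluorescence ratio B-score at or below minus 3 SD of library scores, with starting-brightness B-score within 2 SD, cut at about -4.2 in these data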;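 further: channel flux triggered by added potassium and thallium sulfate stimulus; B-score of peak minus minimum fluorescence over baseline after thallium stimulus; more negative B-score means stronger Kir2.1 block with less thallium influx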
hERG rescue: shields human hERG channel from block by proarrhythmic agents; Q12809; CHO-hERG, FluxOR thallium flux, dofetilide IC70 present; activation (rescue from dofetilide block), less the hit threshold, % at 10 µM; hit rate 0.51% among 310,000; AID 1511;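 active means activation above the mean of controls blocked by dofetilide plus 5 SD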;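 further: thallium influx through hERG after potassium depolarization seen as dye fluorescence rise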
KCNK3 block: human KCNK3 channel inhibition, primary screen; O14649; CHO-KCNK3 thallium flux, FluxOR fluorescence; active compounds read low; AID 602410; B-score at 10 µM; hit rate 0.84% among 340,000;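 active means B-score under library mean minus 4 SD, starting fluorescence ratio at most library mean plus 5 SD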;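 further: more negative B-score means stronger inhibition of thallium flux through KCNK3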
KCNQ1 inh valid: confirmation of human KCNQ1 potassium channel inhibitors; shares compounds with KCNQ1 inh; KCNQ1 cell line, FluxOR thallium flux fluorescence; inhibition, % at 10 µM; hit rate 93% among 1,600;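 active means primary screen active, with duplicate mean exceeding buffer control mean plus 3 SD of buffer wells, cut at about 28% in these data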
CHO KCNQ1 ctr: activity in parental CHO cells lacking KCNQ1. fluorescence ratio (Tl flux) at 10 µM. parental CHO-K1, FluxOR thallium flux fluorescence ratio; active compounds read low; zero means no signal rise above baseline. shares compounds with KCNQ1 inh. AID 588366. hit rate 21% among 1,600;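 active means mean of duplicate thallium-flux fluorescence ratios in parental host cells more than 5 SD below the buffer control mean, cut at about 0.38 in these data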;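 further: ratio is peak minus minimum fluorescence divided by baseline fluorescence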
KCNQ1 ephys val: blocks human KCNQ1 current in automated patch clamp. shares compounds with KCNQ1 inh. KCNQ1-CHO cells. calls only at 10 µM. hit rate 20% among 490. AID 624120;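 active means KCNQ1 current drop exceeding 3 SD of negative control wells, seen in both duplicate runs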;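 further: steady state current during a 2 s step from -80 to +40 mV; negative values mean current inhibition and positive values mean potentiation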
KCNQ2 inh: rat KCNQ2 inhibition in KCNQ1 inhibitor specificity screen. inhibition, % at 10 µM. KCNQ2 cells, FluxOR thallium flux fluorescence. AID 651746. hit rate 71% among 1,600. shares compounds with KCNQ1 inh;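 active means mean percent inhibition of the KCNQ2 thallium signal more than 5 SD above the buffer-only control wells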;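 further: KCNQ2 expressed in CHO cells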
Target sequence (O88943 whole entry, looked up): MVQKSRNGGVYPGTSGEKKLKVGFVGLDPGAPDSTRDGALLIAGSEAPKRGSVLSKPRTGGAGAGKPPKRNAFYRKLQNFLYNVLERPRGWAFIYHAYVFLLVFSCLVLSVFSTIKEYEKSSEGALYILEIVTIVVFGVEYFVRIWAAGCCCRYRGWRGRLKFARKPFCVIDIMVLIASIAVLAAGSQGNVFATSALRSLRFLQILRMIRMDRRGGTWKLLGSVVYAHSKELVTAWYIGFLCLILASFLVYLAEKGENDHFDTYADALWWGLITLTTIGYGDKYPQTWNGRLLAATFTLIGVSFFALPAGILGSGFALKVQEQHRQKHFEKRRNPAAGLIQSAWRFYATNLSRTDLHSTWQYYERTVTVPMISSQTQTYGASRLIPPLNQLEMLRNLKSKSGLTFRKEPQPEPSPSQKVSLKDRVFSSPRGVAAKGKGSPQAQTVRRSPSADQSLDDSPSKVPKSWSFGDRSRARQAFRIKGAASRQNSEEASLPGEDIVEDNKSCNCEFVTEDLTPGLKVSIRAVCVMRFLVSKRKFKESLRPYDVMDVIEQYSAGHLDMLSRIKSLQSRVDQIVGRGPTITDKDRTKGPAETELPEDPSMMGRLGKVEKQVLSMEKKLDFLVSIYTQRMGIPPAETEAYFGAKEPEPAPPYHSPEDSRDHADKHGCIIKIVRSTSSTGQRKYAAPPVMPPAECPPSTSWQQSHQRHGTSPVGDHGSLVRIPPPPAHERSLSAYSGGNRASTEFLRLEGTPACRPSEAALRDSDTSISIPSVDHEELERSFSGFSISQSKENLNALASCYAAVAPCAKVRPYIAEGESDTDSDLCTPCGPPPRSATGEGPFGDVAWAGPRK
KCNQ1-KCNE1 inh: KCNQ1 inhibitor that also blocks human KCNQ1/KCNE1 channel; shares compounds with KCNQ1 inh; KCNQ1/KCNE1 cells, FluxOR thallium flux fluorescence; inhibition, % at 10 µM; hit rate 77% among 1,600; AID 652147;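 active means mean percent inhibition of duplicate wells above the buffer-only control mean plus 3 SD of those controls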
Each line names hits and unclear results; the compound was inactive in the other large screens (follow-up assays come after a bar, where shown). Shown are actives, neighbours in structure and some others; about 3.7% of the full set was active somewhere.

Cn1cc([N+](=O)[O-])c(C(=O)Nc2cc(Oc3ccccc3)cc([N+](=O)[O-])c2)n1	none
CCN1C(=O)c2cccc3c(N)ccc(c23)C1=O	KCNQ1 inh 24 | KCNQ1 inh valid active | CHO KCNQ1 ctr 0.011 | KCNQ2 inh inactive | KCNQ1-KCNE1 inh inactive
O=c1oc2c(-c3cccc(F)c3)cc(O)cc2s1	KCNQ1 inh 11 | KCNQ1 inh valid 74 | CHO KCNQ1 ctr inactive | KCNQ2 inh inactive | KCNQ1-KCNE1 inh 64%
Cc1ccccc1OCC(O)CN(Cc1ccccc1O)C1CCCCC1 (stereo not given)	KCNQ1 inh 12 | KCNQ1 inh valid 90 | CHO KCNQ1 ctr inactive | KCNQ1 ephys val active | KCNQ2 inh 120% | KCNQ1-KCNE1 inh 140%
Cc1cccc(/C(N)=N/OC(=O)CCCc2ccccc2)c1	none
Cc1cc2c3ccccc3ncn2n1	none
Cn1c(N)nc2nc[nH]c2c1=S	none (no result: KCNQ1 inh, KCNK9 block, KCNQ1 act, Kir21 inh, hERG rescue)
COC(=O)c1cccnc1-n1c(=O)c2cccnc2n(Cc2cccc(C(F)(F)F)c2)c1=O	none
CCCCN(C(=O)c1ccc(Cl)c(S(=O)(=O)N2CCOCC2)c1)c1c(N)n(CCC)c(=O)[nH]c1=O	none
NC(=O)Cn1c(S(=O)(=O)Cc2ccccc2)nc2ccccc21	none
Cc1cc(C)c(-c2cc(NC(=O)CSc3n[nH]c(N)n3)n(-c3ccccc3)n2)cc1C	KCNQ1 inh 7 | KCNQ1 inh valid 78 | CHO KCNQ1 ctr inactive | KCNQ2 inh 89% | KCNQ1-KCNE1 inh 128%
COc1ccc(CCNC(=O)CCn2c(SCC(=O)N3CCCC3)nc3ccccc3c2=O)cc1OC	none
CC(c1ccccc1)N1C(=O)c2ccc(C(=O)Nc3ccc(Br)cc3C(=O)O)cc2C1=O (stereo not given)	KCNQ1 inh 12 | KCNQ1 inh valid 108 | CHO KCNQ1 ctr inactive | KCNQ1 ephys val inactive | KCNQ2 inh inactive | KCNQ1-KCNE1 inh 132%
Cc1ccc(NC(=O)c2cc3ccccc3oc2=N)cc1	none
COc1ccccc1CCNC(=O)C(=O)NCC1OCCN1S(=O)(=O)c1ccc([N+](=O)[O-])cc1 (stereo not given)	none
CC(=O)OC1C=CCC2C(=O)c3cccc(O)c3C(O)C12 (stereo not given)	none (no result: KCNQ1 inh, KCNK9 block, KCNQ1 act, Kir21 inh, hERG rescue)
Nc1ccc2nc(-c3ccccc3)c(-c3ccccc3)nc2c1	KCNQ1 inh 15 | KCNQ1 inh valid 148.0 | CHO KCNQ1 ctr 0.212 | KCNQ2 inh inactive | KCNQ1-KCNE1 inh inactive
CCCCn1c(N)c(N(CCOC)C(=O)CCCn2c(=O)oc3ccccc32)c(=O)[nH]c1=O	none (no result: KCNQ1 inh, KCNK9 block, KCNQ1 act, Kir21 inh, hERG rescue)
Oc1ccccc1Oc1c(F)c(F)nc(N2CCCC2)c1F	none
Cc1ccc(-c2nc3ccccc3nc2-c2ccccc2)cc1	KCNQ1 inh 15 | KCNQ1 inh valid 88.5 | CHO KCNQ1 ctr inactive | KCNQ1 ephys val active | KCNQ2 inh 108.0% | KCNQ1-KCNE1 inh 152.5%
O=C(NCc1ccccc1Cl)c1ccc(CS(=O)Cc2ccc(Cl)cc2)o1 (stereo not given)	none
COC(=O)c1ccc2c(=O)n(-c3ccccc3)c(SCN3C(=O)c4ccccc4C3=O)nc2c1	KCNQ1 inh 6 | KCNQ1 inh valid 87.0 | CHO KCNQ1 ctr inactive | KCNQ2 inh inactive | KCNQ1-KCNE1 inh 65.5%
NCCOc1ccc(C23CC4CC(CC(C4)C2)C3)cc1	KCNQ1 inh 7, Kir21 inh -4.73 | KCNQ1 inh valid 147.0 | CHO KCNQ1 ctr inactive | KCNQ1 ephys val active | KCNQ2 inh inactive | KCNQ1-KCNE1 inh inactive
O=C(Nc1ccccc1)Nc1ccc(Cl)c(S(=O)(=O)N2CCOCC2)c1	KCNQ1 inh 11 | KCNQ1 inh valid inactive | CHO KCNQ1 ctr inactive | KCNQ2 inh inactive | KCNQ1-KCNE1 inh inactive
CCOC(=O)c1cc(C#N)c(Oc2ccc(F)cc2)nc1-c1ccccc1	KCNQ1 inh 9 | KCNQ1 inh valid 70.5 | CHO KCNQ1 ctr 0.38 | KCNQ2 inh 76.3% | KCNQ1-KCNE1 inh 104.5%
COc1cc2ncc(S(=O)(=O)c3ccccc3)c(N3CCCC(C)C3)c2cc1OC (stereo not given)	KCNQ1 inh 11 | KCNQ1 inh valid 151.5 | CHO KCNQ1 ctr 0.276 | KCNQ2 inh 164.0% | KCNQ1-KCNE1 inh active
COc1ncnc2c1sc1nc(-c3ccccc3)c3c(c12)CCCC3	KCNQ1 inh 10 | KCNQ1 inh valid 103 | CHO KCNQ1 ctr inactive | KCNQ1 ephys val inactive | KCNQ2 inh 96% | KCNQ1-KCNE1 inh 131%
Cc1ccc(S(=O)(=O)CC(=O)c2cc3cccc(C)c3oc2=O)cc1	none
COc1ccccc1NC(=O)CCSc1ccc(C)cc1	none
Cc1ccc(Sc2c(CO)c(-c3ccccc3)nn2C)cc1	none
C=C1/C=C(\C)C(C)(O)CC(O)CC(=O)C(O)C(O)C(C)CC(C)OC(=O)/C(C)=C/CC/C=C/C(OC)C(O)CC(C)C1 (stereo not given)	none (no result: KCNQ1 inh, KCNK9 block, KCNQ1 act, Kir21 inh, hERG rescue)
O=c1[nH]cnc2onc(-c3ccc(F)cc3)c12	none
COc1ccc(NS(=O)(=O)c2ccc(-c3cnc(C4CC4)o3)cc2)cc1OC	KCNQ1 inh 8 | KCNQ1 inh valid 86 | CHO KCNQ1 ctr inactive | KCNQ2 inh 83% | KCNQ1-KCNE1 inh inactive
CSCc1cc(N(C)c2ccccc2)nc(-c2ccccc2)n1	KCNQ1 inh 7 | KCNQ1 inh valid 91 | CHO KCNQ1 ctr inactive | KCNQ1 ephys val inactive | KCNQ2 inh 91% | KCNQ1-KCNE1 inh 98%
O=C(Nc1nc(-c2ccccc2)cs1)C1CCCCN1S(=O)(=O)c1ccc(Cl)cc1 (stereo not given)	KCNQ1 inh 10 | KCNQ1 inh valid 90 | CHO KCNQ1 ctr inactive | KCNQ1 ephys val inactive | KCNQ2 inh 93% | KCNQ1-KCNE1 inh 131%
Cc1cccc(-c2nc(Nc3ccc(N4CCOCC4)cc3)c3ccccc3n2)c1	KCNQ1 inh 13 | KCNQ1 inh valid 108 | CHO KCNQ1 ctr inactive | KCNQ1 ephys val inactive | KCNQ2 inh 90% | KCNQ1-KCNE1 inh 148%
CCc1noc(C)c1C(=O)N1CCCSC1=Nc1ccccc1C(C)C	KCNQ1 inh 6 | KCNQ1 inh valid 83.5 | CHO KCNQ1 ctr inactive | KCNQ2 inh 105.7% | KCNQ1-KCNE1 inh 103.5%
CC(C)(C)c1ccc(OCCCC(=O)Nc2cccc(S(=O)(=O)N3CCOCC3)c2)cc1	none (no result: KCNQ1 inh, KCNK9 block, KCNQ1 act, Kir21 inh, hERG rescue)
Cc1ccc(N2C(=O)c3ccccc3C2C(=O)c2ccc(C)c(C)c2O)cc1 (stereo not given)	KCNQ1 inh 7 | KCNQ1 inh valid 90.5 | CHO KCNQ1 ctr 0.365 | KCNQ2 inh 103.3% | KCNQ1-KCNE1 inh 74.0%
